Columns and labels:
α-glucosidase = α-glucosidase (Saccharomyces cerevisiae, UniProt P53341); experiment: α-Glucosidase enzyme kinetic analysis; assay type: biochemical; conditions: Lineweaver–Burk plot
How it was run: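 Yeast (S. cerevisiae) α-glucosidase in phosphate buffer, pH 6.8. p-NPG at 0.625, 1.25 and 2.5 mM was crossed with four concentrations of each test compound (sets of 7–40, 20–80 or 2–12 µM). Incubated 10 min at 37 °C, stopped with 0.2 M Na₂CO₃, read at 405 nm. Lineweaver–Burk plots assign inhibition mode.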

PTP1B [1] = target: T1, PTP1B (Homo sapiens, UniProt P18031); experiment: PTP1B enzyme kinetic analysis; assay type: biochemical; conditions: for Ki: PTP1B Ki value, secondary plot
T1 sequence (P18031 1-435): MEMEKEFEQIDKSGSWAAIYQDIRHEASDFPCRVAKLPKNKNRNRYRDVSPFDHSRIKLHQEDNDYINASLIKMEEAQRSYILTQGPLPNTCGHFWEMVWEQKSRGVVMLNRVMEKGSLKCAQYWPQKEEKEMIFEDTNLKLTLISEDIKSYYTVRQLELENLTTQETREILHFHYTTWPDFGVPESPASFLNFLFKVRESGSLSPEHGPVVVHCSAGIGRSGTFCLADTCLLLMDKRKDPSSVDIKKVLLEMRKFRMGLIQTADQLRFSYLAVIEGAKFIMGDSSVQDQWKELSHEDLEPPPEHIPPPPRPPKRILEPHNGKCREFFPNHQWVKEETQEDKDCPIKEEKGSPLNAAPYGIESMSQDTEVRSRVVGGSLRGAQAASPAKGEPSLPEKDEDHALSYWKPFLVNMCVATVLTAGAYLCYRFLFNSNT
How it was run: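 Human recombinant PTP1B in 50 mM citrate buffer (pH 6.0) with 0.1 M NaCl, 1 mM EDTA and 1 mM DTT. Test compound at 2, 4, 10 and 12 µM was crossed with p-NPP at 0.5, 1 and 2 mM. Enzyme plus inhibitor preincubated 10 min at 37 °C, then substrate added for 20 min at 37 °C. NaOH stop, A405. Lineweaver–Burk for mode; secondary plots for Kic/Kiu.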

PTP1B [2] = target: T1, PTP1B; experiment: PTP1B inhibition assay; assay type: biochemical; conditions: PTP1B IC50, isolated compounds and positive control; tested 1 to 100 µM
[3] = target: α-glucosidase enzyme from Saccharomyces cerevisiae (Saccharomyces cerevisiae, UniProt P53341); experiment: α-Glucosidase inhibition assay; assay type: biochemical
rat sucrase = conditions: read-out: IC50 against rat sucrase; ref 44 (Barber's review); cited from earlier work
rat maltase = conditions: read-out: IC50 against rat maltase; ref 44 (Barber's review); cited from earlier work

Sequence of α-glucosidase enzyme from Saccharomyces cerevisiae (P53341 whole entry): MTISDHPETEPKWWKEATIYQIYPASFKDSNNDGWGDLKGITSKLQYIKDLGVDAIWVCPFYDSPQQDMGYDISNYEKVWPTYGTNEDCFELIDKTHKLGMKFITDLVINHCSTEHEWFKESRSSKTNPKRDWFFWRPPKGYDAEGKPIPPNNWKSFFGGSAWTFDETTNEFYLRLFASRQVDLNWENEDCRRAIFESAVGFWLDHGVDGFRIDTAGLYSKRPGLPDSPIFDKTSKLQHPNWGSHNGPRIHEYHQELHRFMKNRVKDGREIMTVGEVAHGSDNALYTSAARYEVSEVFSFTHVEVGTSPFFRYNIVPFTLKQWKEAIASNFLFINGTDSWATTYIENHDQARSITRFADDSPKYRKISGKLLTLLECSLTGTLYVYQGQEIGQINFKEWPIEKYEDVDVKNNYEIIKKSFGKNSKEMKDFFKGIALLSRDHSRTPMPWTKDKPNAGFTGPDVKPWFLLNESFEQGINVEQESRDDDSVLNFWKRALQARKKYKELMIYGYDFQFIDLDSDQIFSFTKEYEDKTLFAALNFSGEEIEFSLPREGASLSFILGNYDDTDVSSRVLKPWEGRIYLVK
Sequence of α-glucosidase (P53341 whole entry): as above

Row | Structure (SMILES) | α-glucosidase Inhibition type (α-glucosidase) | PTP1B Inhibition type (PTP1B [1]; Lineweaver–Burk plot) | Ki (PTP1B [1]; Kic) [µM] | Ki (PTP1B [1]; Kiu) [µM] | IC50 (PTP1B [2]) [µM] | IC50 [3] [µM] | α-glucosidase potency relative to acarbose ([3]; ratio of IC50 values) | IC50 (rat sucrase) [µM] | IC50 (rat maltase) [µM]
1 | O=c1oc(-c2ccc(O)c(O)c2)cc2cccc(O)c12 [Compound 12, Thunberginol A] | Uncompetitive | mixed-type | 12.2 | 5.5 | 8 ± 1.1 | 3.4 ± 0.2 | over 70 times |  | 
2 | O=c1c(O)c(-c2ccc(O)c(O)c2)oc2cc(O)cc(O)c12 [quercetin] |  |  |  |  |  |  |  | > 400 | 281

— paper PMC12642897 (Journal of Enzyme Inhibition and Medicinal Chemistry, 2025)
